What was measured:
[1] = Equilibrium solubility in distilled water; format: physicochemical; details: 25°C, 72 hours
How it was run: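 Supernatant sampled at 0, 12, 24, 36, 48, 60 and 72 h and passed through a 0.45-µm filter. Concentration measured by HPLC at 242 nm, 30°C, 1.0 mL/min. Mobile phase was methanol or acetonitrile with phosphate buffer (pH 8.0 or 7.4; 70:30 or 80:20 v/v), depending on compound.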

xylene-induced ear edema = test: Xylene-induced ear edema test; format: in vivo; details: mice, intraperitoneal, equivalent to 200 μg/kg Bud, 1 hour before xylene
How it was run: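 Male Kunming mice (20–25 g), n=10 per group, dosed intraperitoneally (0.1 mL/10 g body weight) with test compound at a dose equivalent to 200 µg/kg budesonide; vehicle 2% DMSO. After 1 h, 20 µL xylene applied to right ear, left ear untreated. Killed 1 h later; 6-mm ear discs weighed. Edema = right minus left ear weight. Analysed by one-way ANOVA with Fisher's LSD; mean ± SD.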

[2] = system: IL-6 production in LPS-induced A549 cells; test: Inhibition of IL-6 production; format: cell-based; details: Homo sapiens, A549, 24 h, read-out: inhibitory rate on IL-6
How it was run: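 A549 cells preincubated 1 h with test compound (10^-11–10^-6 M), then stimulated with LPS-EB (5 µL of 10 µg/mL solution) for 24 h. IL-6 in supernatants measured by ELISA, read at 450 nm. Inhibitory rate of IL-6 production calculated; IC50 from dose–response curves; n=3, mean ± SD.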

equilibrium solubility [1]: 0.0022 g/100 g water
Compound: CCCC1O[C@@H]2C[C@H]3[C@@H]4CCC5=CC(=O)C=C[C@]5(C)[C@H]4[C@@H](O)C[C@]3(C)[C@]2(C(=O)CO)O1 (stereo partly drawn) [Bud, budesonide]
inhibition of ear edema (xylene-induced ear edema): 17.19% | inhibition at 0.001 µM [2]: > 50%
